Results: ChEMBL document CHEMBL1143019, “Hybrid molecules of estrone: new compounds with potential antibacterial, antifungal, and antiproliferative activities” (2007)

Tests used:
[1] = test system: Staphylococcus aureus; experiment: Antibacterial activity against Staphylococcus aureus SG 511 after 24 hrs by micro-broth dilution method; type: functional; conditions: SG 511, 24 h
In short: (§1)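 Microbroth dilution per NCCLS guidelines. Bacteria grown overnight at 37 °C in Mueller–Hinton broth. Compound solution serially diluted twofold in MHB, then wells inoculated to a final 5×10⁵ CFU/mL. Incubated 24 h at 37 °C. MIC (µg/mL) read on an automatic plate reader as the lowest dilution allowing no visible growth.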

[2] = test system: Staphylococcus aureus; experiment: Antibacterial activity against methicillin-resistant Staphylococcus aureus 994/93 after 24 hrs by micro-broth dilution method; type: functional
In short: (§2)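 Broth microdilution per NCCLS in Mueller–Hinton broth. Overnight cultures grown at 37 °C. Compound serially diluted twofold, then wells inoculated to a final 5×10⁵ CFU/mL. Plates held at 37 °C for 24 h. MIC (µg/mL) read on an automatic plate reader as the lowest dilution with no visible growth.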

[3] = test system: Staphylococcus aureus; experiment: Antibacterial activity against methicillin-resistant Staphylococcus aureus 134/94 after 24 hrs by microbroth dilution method; type: functional; in short: as §2
[4] = test system: Micrococcus luteus; experiment: Antibacterial activity against Micrococcus luteus ATCC 10240 after 24 hrs by microbroth dilution method; type: functional; conditions: ATCC 10240, 24 h; in short: as §1
[5] = test system: Enterococcus faecalis; experiment: Antibacterial activity against Enterococcus faecalis 1528 after 24 hrs by micro-broth dilution method; type: functional; in short: as §1
[6] = test system: Mycolicibacterium smegmatis; experiment: Antimicrobial activity against Mycobacterium smegmatis SG 987 after 24 hrs by micro-broth dilution method; type: functional; in short: as §1
[7] = test system: Mycolicibacterium aurum; experiment: Antimicrobial activity against Mycobacterium aurum SB 66 after 24 hrs by micro-broth dilution method; type: functional; in short: as §1
[8] = test system: Mycolicibacterium vaccae; experiment: Antimicrobial activity against Mycobacterium vaccae 10670 after 24 hrs by micro-broth dilution method; type: functional; in short: as §1
[9] = test system: Mycolicibacterium fortuitum; experiment: Antimicrobial activity against Mycobacterium fortuitum Borstel after 24 hrs by microbroth dilution method; type: functional; in short: as §1
[10] = test system: Mycobacterium tuberculosis; experiment: Antimicrobial activity against Mycobacterium tuberculosis My 331/88 after 14 days; type: functional; conditions: 336 h
[11] = test system: Mycobacterium tuberculosis; experiment: Antimicrobial activity against Mycobacterium tuberculosis My 331/88 after 21 days; type: functional; conditions: 504 h
[12] = test system: Mycobacterium avium; experiment: Antimicrobial activity against Mycobacterium avium My 330/88 after 14 days; type: functional; conditions: 336 h
[13] = test system: Mycobacterium avium; experiment: Antimicrobial activity against Mycobacterium avium My 330/88 after 21 days; type: functional; conditions: 504 h
[14] = test system: Mycobacterium kansasii; experiment: Antimicrobial activity against Mycobacterium kansasii My 235/80 after 7 days; type: functional; conditions: 168 h
In short: (§3)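 Run in Šula semisynthetic liquid medium containing bovine serum. Compounds added as DMSO solutions at final concentrations of […]. Each strain was also inoculated onto Löwenstein–Jensen medium to control inoculum sterility and growth.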

[15] = test system: Mycobacterium kansasii; experiment: Antimicrobial activity against Mycobacterium kansasii My 235/80 after 14 days; type: functional; conditions: 336 h; in short: as §3
[16] = test system: Mycobacterium kansasii; experiment: Antimicrobial activity against Mycobacterium kansasii My 235/80 after 21 days; type: functional; conditions: 504 h; in short: as §3
[17] = test system: Mycobacterium kansasii; experiment: Antimicrobial activity against Mycobacterium kansasii My 6509/96 after 7 days; type: functional; conditions: 168 h; in short: as §3
[18] = test system: Mycobacterium kansasii; experiment: Antimicrobial activity against Mycobacterium kansasii My 6509/96 after 14 days; type: functional; conditions: 336 h; in short: as §3
[19] = test system: Mycobacterium kansasii; experiment: Antimicrobial activity against Mycobacterium kansasii My 6509/96 after 21 days; type: functional; conditions: 504 h; in short: as §3
[20] = test system: Candida albicans; experiment: Antifungal activity against Candida albicans ATCC 44859 after 24 hrs; type: functional; conditions: ATCC 44859, 24 h
In short: (§4)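 Modified NCCLS M27-A broth microdilution with clinical isolates subcultured on Sabouraud dextrose agar. Suspensions diluted 1:50 in RPMI 1640 to give a final inoculum of 0.5–2.5×10³ CFU/mL for yeasts or 0.5–5×10⁴ CFU/mL for molds. The RPMI had L-glutamine, no bicarbonate, and 0.165 M MOPS to pH 7.0. Twofold dilutions from 250 to 0.49. Plates held at 35 °C, humid, without agitation. MIC is the lowest concentration giving ≥80% inhibition versus drug-free control, read at 24 and 48 h.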

[21] = test system: Candida albicans; experiment: Antifungal activity against Candida albicans ATCC 44859 after 48 hrs; type: functional; conditions: ATCC 44859, 48 h; in short: as §4
[22] = test system: Candida tropicalis; experiment: Antifungal activity against Candida tropicalis 156 after 24 hrs; type: functional; in short: as §4
[23] = test system: Candida tropicalis; experiment: Antifungal activity against Candida tropicalis 156 after 48 hrs; type: functional; in short: as §4
[24] = test system: Pichia kudriavzevii; experiment: Antifungal activity against Candida krusei E28 after 24 hrs; type: functional; in short: as §4
[25] = test system: Pichia kudriavzevii; experiment: Antifungal activity against Candida krusei E28 after 48 hrs; type: functional; in short: as §4
[26] = test system: Nakaseomyces glabratus; experiment: Antifungal activity against Candida glabrata 20/I after 24 hrs; type: functional; in short: as §4
[27] = test system: Nakaseomyces glabratus; experiment: Antifungal activity against Candida glabrata 20/I after 48 hrs; type: functional; in short: as §4
[28] = test system: Trichosporon beigelii; experiment: Antifungal activity against Trichosporon beigelii 1188 after 24 hrs; type: functional; in short: as §4
[29] = test system: Trichosporon beigelii; experiment: Antifungal activity against Trichosporon beigelii 1188 after 48 hrs; type: functional; in short: as §4
[30] = test system: Aspergillus fumigatus; experiment: Antifungal activity against Aspergillus fumigatus 231 after 24 hrs; type: functional; in short: as §4
[31] = test system: Aspergillus fumigatus; experiment: Antifungal activity against Aspergillus fumigatus 231 after 48 hrs; type: functional; in short: as §4
[32] = test system: Lichtheimia corymbifera; experiment: Antifungal activity against Absidia corymbifera 272 after 24 hrs; type: functional; in short: as §4
[33] = test system: Lichtheimia corymbifera; experiment: Antifungal activity against Absidia corymbifera 272 after 48 hrs; type: functional; in short: as §4
[34] = test system: Trichophyton benhamiae; experiment: Antifungal activity against Trichophyton mentagrophytes 445 after 72 hrs; type: functional, Arthroderma benhamiae
In short: (§5)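 Same modified M27-A microdilution with the mold inoculum of 0.5–5×10⁴ CFU/mL. Medium was RPMI 1640 with L-glutamine, no bicarbonate, and 0.165 M MOPS at pH 7.0. Twofold dilutions from 250 to 0.49. Incubated at 35 °C in a humid atmosphere.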

[35] = test system: Trichophyton benhamiae; experiment: Antifungal activity against Trichophyton mentagrophytes 445 after 120 hrs; type: functional, Arthroderma benhamiae; in short: as §5
[36] = test system: L929; experiment: Antiproliferative activity against mouse L929 cells after 72 hrs; type: functional; conditions: L929, 72 h
In short: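 About 10,000 adherent cells per well in RPMI 1640 with 10% heat-inactivated FBS and penicillin/streptomycin, without HEPES. Exposed to 10 concentrations for 72 h at 37 °C in humidified 5% CO₂. Monolayers fixed with glutaraldehyde, stained 15 min with 0.05% methylene blue, and eluted with 0.33 N HCl; OD read at 630 nm. GI50 derived from dose–response curves relative to control.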

[37] = test system: K562; experiment: Antiproliferative activity against human K562 cells after 72 hrs; type: functional; conditions: K562, 72 h
In short: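 About 10,000 suspension cells per well in RPMI 1640 with 10% heat-inactivated FBS and penicillin/streptomycin, without HEPES. Exposed to 10 concentrations for 72 h at 37 °C in humidified 5% CO₂. Wells diluted 1:50 in CASYTON and counted electronically, each result the mean of three successive counts. GI50 is where the concentration–response curve crosses 50% of control cell count.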

[38] = test system: HeLa; experiment: Cytotoxicity against human HeLa cells after 72 hrs; type: functional; conditions: for CC50: Homo sapiens, HeLa, 72 h
In short: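 About 10,000 cells per well in RPMI 1640 were preincubated 48 h without compound. The 10 test concentrations were then applied onto the monolayers and incubated 72 h at 37 °C in humidified 5% CO₂. Monolayers fixed with glutaraldehyde, stained with 0.05% methylene blue, and eluted with 0.33 N HCl; optical density measured at 630 nm.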

| SMILES | MIC [1] | MIC [2] | MIC [3] | MIC [4] | MIC [5] | MIC [6] | MIC [7] | MIC [8] | MIC [9] | MIC [10] | MIC [11] | MIC [12] | MIC [13] | MIC [14] | MIC [15] | MIC [16] | MIC [17] | MIC [18] | MIC [19] | MIC [20] | further results |
| --- | --- | --- | --- | --- | --- | --- | --- | --- | --- | --- | --- | --- | --- | --- | --- | --- | --- | --- | --- | --- | --- |
| C[C@]12CC[C@@H]3c4ccc(OCCCCCCC[n+]5ccc(SCc6ccccc6)cc5)cc4CC[C@H]3[C@@H]1CCC2=O.[Br-] | 3.12 µg/mL | 3.12 µg/mL | 3.12 µg/mL | 0.4 µg/mL | 6.25 µg/mL | 1.56 µg/mL | 3.12 µg/mL | 1.56 µg/mL | 6.25 µg/mL | 4 µM | 8 µM | 2 µM | 2 µM | 8 µM | 8 µM | 8 µM | 8 µM | 8 µM | 16 µM | 3.9 µM | MIC [21]: 3.9 µM; MIC [22]: 15.6 µM; MIC [23]: 15.6 µM; MIC [24]: 7.8 µM; MIC [25]: 7.8 µM; MIC [26]: 15.6 µM; MIC [27]: 15.6 µM; MIC [28]: 3.9 µM; MIC [29]: 7.8 µM; MIC [30]: 15.6 µM; MIC [31]: 31 µM; MIC [32]: 31 µM; MIC [33]: 31 µM; MIC [34]: 7.8 µM; MIC [35]: 7.8 µM; GI50 [36]: 4 µg/mL; GI50 [37]: 2.3 µg/mL; CC10 [38]: 1.2 µg/mL; CC50 [38]: 3.1 µg/mL |
| C[C@]12CC[C@@H]3c4ccc(OCCCCCCC[n+]5ccccc5)cc4CC[C@H]3[C@@H]1CCC2=O.[Br-] | 3.12 µg/mL | 6.25 µg/mL | 25 µg/mL | 0.8 µg/mL | 12.5 µg/mL | 3.12 µg/mL | 6.25 µg/mL | 3.12 µg/mL | 6.25 µg/mL | 16 µM | 32 µM | 32 µM | 32 µM | 16 µM | 32 µM | 32 µM | 16 µM | 32 µM | 32 µM | 3.9 µM | MIC [21]: 3.9 µM; MIC [22]: 15.6 µM; MIC [23]: 15.6 µM; MIC [24]: 15.6 µM; MIC [25]: 31.3 µM; MIC [26]: 7.8 µM; MIC [27]: 15.6 µM; MIC [28]: 3.9 µM; MIC [29]: 7.8 µM; MIC [30]: 3.9 µM; MIC [31]: 62.5 µM; MIC [32]: > 250 µM; MIC [33]: > 250 µM; MIC [34]: 31.3 µM; MIC [35]: 62.5 µM; GI50 [36]: 16.7 µg/mL; GI50 [37]: 5.3 µg/mL; CC10 [38]: 5.1 µg/mL; CC50 [38]: 17.5 µg/mL |
